Test results as given in ChEMBL document CHEMBL4118192, “BET bromodomain ligands: Probing the WPF shelf to improve BRD4 bromodomain affinity and metabolic stability” (Bioorg Med Chem, 2018).

Columns and labels:
Type in all cases: functional
U-251 = assay: Growth inhibition of human U251 cells at 10 uM after 48 hrs by sulforhodamine B assay relative to control; details: U-251, 48 h, read-out: GI
How it was run: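 NCI-60 human cancer cell line screen, single dose of 10 μM for 48 h. Cellular protein content read by sulforhodamine B staining; growth inhibition expressed relative to untreated control.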

UACC-62 = assay: Growth inhibition of human UACC62 cells after 48 hrs by sulforhodamine B assay; details: UACC-62, 48 h
How it was run: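 NCI-60 panel cells treated at five concentrations from 10 nM to 100 μM for 48 h. Read-out by sulforhodamine B protein stain. GI50 and total growth inhibition (TGI, if below 100 μM) taken from the concentration-response data.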

Malme-3M = assay: Growth inhibition of human MALME-3M cells after 48 hrs by sulforhodamine B assay
How it was run: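 NCI-60 panel screen. Cells were exposed for 48 h at five concentrations between 10 nM and 100 μM. Cellular protein was read by sulforhodamine B staining, and GI50 and total growth inhibition (TGI) concentrations were derived.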

SMILES | inhibition of growth at 10 µM (U-251) [%] | GI50 (UACC-62) [µM] | GI50 (Malme-3M) [µM]
COc1ccccc1S(=O)(=O)Nc1ccc2c(c1)CN(C)C(=O)N2 | 50 | 0.7 | –
Cc1noc(C)c1-c1cc(O)cc(C(O)c2ccccc2)c1 (stereo not drawn) | – | – | 28.9
